# Results as given in ChEMBL document CHEMBL1153726, “Synthesis and anticancer activity of sclerophytin-inspired hydroisobenzofurans” (Bioorg Med Chem Lett, 2009).
# pIC50: −log10 of the molar value.
# Key:
# [1] = tested on: HL-60(TB); experiment: Growth inhibition of human HL-60(TB) cells at 1 nM after 96 hrs by MTT assay; assay type: functional; set-up: scale not given: the % may be the effect or the level left
# [2] = tested on: SF-539; experiment: Growth inhibition of human SF539 cells at 10 uM after 96 hrs by MTT assay; assay type: functional; set-up: scale not given: the % may be the effect or the level left
# [3] = tested on: LOX IMVI; experiment: Growth inhibition of human LOXIMVI cells after 96 hrs by MTT assay; assay type: functional
# Outline: (§1)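 Run in the NCI 60 human tumour cell line panel as a five-dose assay. GI50 and LC50 were reported for each cell line.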
# [4] = tested on: CAKI-1; experiment: Growth inhibition of human Caki1 cells at 100 nM after 96 hrs by MTT assay; assay type: functional; set-up: scale not given: the % may be the effect or the level left
# [5] = tested on: SF-295; experiment: Growth inhibition of human SF295 cells at 100 nM after 96 hrs by MTT assay; assay type: functional; set-up: scale not given: the % may be the effect or the level left
# [6] = tested on: M14; experiment: Growth inhibition of human M14 cells at 10 nM after 96 hrs by MTT assay; assay type: functional; set-up: scale not given: the % may be the effect or the level left
# [7] = tested on: SR; experiment: Growth inhibition of human SR cells at 1 uM after 96 hrs by MTT assay; assay type: functional; set-up: scale not given: the % may be the effect or the level left
# [8] = tested on: IGROV-1; experiment: Growth inhibition of human IGROV1 cells after 96 hrs by MTT assay; assay type: functional; details: IGROV-1, 96 h; outline: as §1
# [9] = tested on: SK-MEL-5; experiment: Growth inhibition of human SK-MEL-5 cells at 1 nM after 96 hrs by MTT assay; assay type: functional; set-up: scale not given: the % may be the effect or the level left
# [10] = tested on: SK-MEL-5; experiment: Growth inhibition of human SK-MEL-5 cells at 1 uM after 96 hrs by MTT assay; assay type: functional; set-up: scale not given: the % may be the effect or the level left
# [11] = tested on: IGROV-1; experiment: Growth inhibition of human IGROV1 cells at 1 uM after 96 hrs by MTT assay; assay type: functional; set-up: scale not given: the % may be the effect or the level left
# [12] = tested on: MDA-MB-468; experiment: Growth inhibition of human MDA-MB-468 cells at 10 uM after 96 hrs by MTT assay; assay type: functional; set-up: scale not given: the % may be the effect or the level left
# [13] = tested on: MOLT-4; experiment: Growth inhibition of human MOLT4 cells at 10 uM after 96 hrs by MTT assay; assay type: functional; set-up: scale not given: the % may be the effect or the level left
# [14] = tested on: Malme-3M; experiment: Growth inhibition of human MALME-3M cells at 100 nM after 96 hrs by MTT assay; assay type: functional; set-up: scale not given: the % may be the effect or the level left
# [15] = tested on: SN12C; experiment: Growth inhibition of human SN12C cells at 10 nM after 96 hrs by MTT assay; assay type: functional; set-up: scale not given: the % may be the effect or the level left
# [16] = Antitumor activity against human KB3 cells after 96 hrs by MTT assay; assay type: functional, cell-based; details: KB3, 96 h
# Outline: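 Human KB-3 carcinoma cells exposed to increasing compound concentrations; viability read by MTT colorimetric assay after 96 h. Values are means of triplicate assays, expressed relative to untreated controls.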
# [17] = tested on: HCT-15; experiment: Growth inhibition of human HCT15 cells at 10 uM after 96 hrs by MTT assay; assay type: functional; set-up: scale not given: the % may be the effect or the level left
# [18] = tested on: MCF7; experiment: Growth inhibition of human MCF7 cells at 10 nM after 96 hrs by MTT assay; assay type: functional; set-up: scale not given: the % may be the effect or the level left
# [19] = tested on: EKVX; experiment: Growth inhibition of human EKVX cells at 100 nM after 96 hrs by MTT assay; assay type: functional; set-up: scale not given: the % may be the effect or the level left
# [20] = tested on: K562; experiment: Growth inhibition of human K562 cells after 96 hrs by MTT assay; assay type: functional; details: K562, 96 h; outline: as §1
# [21] = tested on: HT-29; experiment: Growth inhibition of human HT-29 cells at 100 nM after 96 hrs by MTT assay; assay type: functional; set-up: scale not given: the % may be the effect or the level left
# [22] = tested on: A549; experiment: Growth inhibition of human A549 cells at 1 nM after 96 hrs by MTT assay; assay type: functional; set-up: scale not given: the % may be the effect or the level left
# [23] = tested on: SN12C; experiment: Growth inhibition of human SN12C cells after 96 hrs by MTT assay; assay type: functional
# Outline: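 Tested in the NCI 60-cell-line panel in five-dose format; GI50 and LC50 values reported for each cell line.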
# [24] = tested on: OVCAR-5; experiment: Growth inhibition of human OVCAR5 cells at 100 nM after 96 hrs by MTT assay; assay type: functional; set-up: scale not given: the % may be the effect or the level left
# [25] = tested on: SNB-75; experiment: Growth inhibition of human SNB75 cells at 1 nM after 96 hrs by MTT assay; assay type: functional; set-up: scale not given: the % may be the effect or the level left
# [26] = tested on: SN12C; experiment: Growth inhibition of human SN12C cells at 10 uM after 96 hrs by MTT assay; assay type: functional; set-up: scale not given: the % may be the effect or the level left
# [27] = tested on: NCI-H522; experiment: Growth inhibition of human NCI-H522 cells at 1 uM after 96 hrs by MTT assay; assay type: functional; set-up: scale not given: the % may be the effect or the level left
# [28] = tested on: HCT-116; experiment: Growth inhibition of human HCT116 cells at 10 nM after 96 hrs by MTT assay; assay type: functional; set-up: scale not given: the % may be the effect or the level left
# [29] = tested on: M14; experiment: Growth inhibition of human M14 cells after 96 hrs by MTT assay; assay type: functional; details: M14, 96 h; outline: as §1
# [30] = Growth inhibition of human Hs 578T cells at 10 nM after 96 hrs by MTT assay; assay type: functional; set-up: scale not given: the % may be the effect or the level left
# [31] = read-out: LC50 (the source's name)
# [32] = read-out: Log10GI50 (converted)
# [33] = read-out: Log10LC50 (converted)
compound,measurement,setting,value
C=C(C)[C@H]1CC=C(C)C2=CO[C@@H](c3ccccc3F)[C@@H]21,Activity,[1],104%
same,Activity,[2],92.75%
same,GI50,[3]; read-out: GI50,4.3 µM
same,CC50,[3]; [31],55.4 µM
same,GI50,[3]; [32],4.27 µM
same,CC50,[3]; [33],55 µM
same,TGI,[3]; read-out: Log10TGI (converted),20 µM
same,TGI,[3]; read-out: TGI,19.8 µM
same,Activity,[4],87%
same,Activity,[5],88%
same,Activity,[6],89%
same,Activity,[7],-36%
same,GI50,[8]; read-out: GI50,11.3 µM
same,CC50,[8]; [31],> 100 µM
same,GI50,[8]; [32],11.2 µM
same,CC50,[8]; [33],> 100 µM
same,TGI,[8]; read-out: Log10TGI (converted),34.7 µM
same,TGI,[8]; read-out: TGI,34.6 µM
same,Activity,[9],91%
same,Activity,[10],21%
same,Activity,[11],56%
same,Activity,[12],102.71%
same,Activity,[13],74.3%
same,Activity,[14],74%
same,Activity,[15],87%
same,pIC50,[16],6.00
same,Activity,[17],103.41%
same,Activity,[18],103%
same,Activity,[19],80%
same,GI50,[20]; read-out: GI50,2.04 µM
same,CC50,[20]; [31],49.3 µM
same,GI50,[20]; [32],2.04 µM
same,CC50,[20]; [33],49 µM
same,TGI,[20]; read-out: Log10TGI (converted),13.2 µM
same,TGI,[20]; read-out: TGI,13.2 µM
same,Activity,[21],82%
same,Activity,[22],93%
same,GI50,[23]; read-out: GI50,6.63 µM
same,CC50,[23]; [31],45.9 µM
same,GI50,[23]; [32],6.61 µM
same,CC50,[23]; [33],45.7 µM
same,TGI,[23]; read-out: Log10TGI (converted),20.4 µM
same,TGI,[23]; read-out: TGI,20.3 µM
same,Activity,[24],100%
same,Activity,[25],85%
same,Activity,[26],100.7%
same,Activity,[27],29%
same,Activity,[28],88%
same,GI50,[29]; read-out: GI50,6.51 µM
same,CC50,[29]; [31],45.6 µM
same,GI50,[29]; [32],6.46 µM
same,CC50,[29]; [33],45.7 µM
same,TGI,[29]; read-out: Log10TGI (converted),20 µM
same,TGI,[29]; read-out: TGI,20.2 µM
same,Activity,[30],83%
